From ChEMBL document CHEMBL1125130, “4-Alkyl-1,4-dihydropyridines derivatives as specific PAF-acether antagonists” (J Med Chem, 1990)

How the values were obtained:
Rattus norvegicus [1] = assay: Tested in vivo for ability to inhibit PAF-induced hypotension in rats by measuring the drop in mean arterial blood pressure(mmHg) after 20 minutes activity; assay type: functional
Method in brief: (§1)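 Male Sprague-Dawley rats (225 ± 2 g) under sodium pentobarbital (50 mg/kg ip). PAF 0.66 µg/kg injected; compounds 5 mg/kg iv given 3 min later at maximal blood pressure fall. Blood pressure changes recorded for 30 min after PAF, compared with vehicle controls (five rats per group).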

Rattus norvegicus [2] = assay: Tested in vivo for ability to inhibit PAF-induced hypotension in rats by measuring the drop in mean arterial blood pressure(mmHg) after 3 minutes activity; assay type: functional; method in brief: as §1

CCO/C(O)=C1/C(C)=NC(C)=C(C(=O)OCCSc2ccccc2)C1C (configuration not stated)
MABP (Rattus norvegicus [1]): 23 mmHg
MABP (Rattus norvegicus [2]): 52 mmHg

CCCC1C(C(=O)OCCSCC)=C(C)N=C(C)/C1=C(/O)OCC (configuration not stated)
MABP (Rattus norvegicus [1]): 71 mmHg
MABP (Rattus norvegicus [2]): 106 mmHg

CO/C(O)=C1\C(C)=NC(C)=C(C(=O)OCCSc2ccccc2)C1C (configuration not stated)
MABP (Rattus norvegicus [1]): 14 mmHg
MABP (Rattus norvegicus [2]): 30 mmHg

CCO/C(O)=C1\C(C)=NC(C)=C(C(=O)OCCSC)C1C (configuration not stated)
MABP (Rattus norvegicus [1]): 29 mmHg
MABP (Rattus norvegicus [2]): 88 mmHg

CO/C(O)=C1\C(C)=NC(C)=C(C(=O)OCCSC)C1C (configuration not stated)
MABP (Rattus norvegicus [1]): 5 mmHg
MABP (Rattus norvegicus [2]): 51 mmHg

CC1=NC(C)=C(C(=O)OCCSc2ccccc2)C(C)/C1=C(\O)OC(C)C (configuration not stated)
MABP (Rattus norvegicus [1]): 27 mmHg
MABP (Rattus norvegicus [2]): 78 mmHg

CCO/C(O)=C1\C(C)=NC(C)=C(C(=O)OCCSC)C1CC (configuration not stated)
MABP (Rattus norvegicus [1]): 36 mmHg
MABP (Rattus norvegicus [2]): 77 mmHg

CCO/C(O)=C1\C(C)=NC(C)=C(C(=O)OCCSCC)C1C (configuration not stated)
MABP (Rattus norvegicus [1]): 18 mmHg
MABP (Rattus norvegicus [2]): 64 mmHg

CCCC1C(C(=O)OCCSC)=C(C)N=C(C)/C1=C(/O)OCC (configuration not stated)
MABP (Rattus norvegicus [1]): 60 mmHg
MABP (Rattus norvegicus [2]): 101 mmHg

CCSCCO/C(O)=C1\C(C)=NC(C)=C(C(=O)OC)C1C (configuration not stated)
MABP (Rattus norvegicus [1]): 32 mmHg
MABP (Rattus norvegicus [2]): 68 mmHg

CC1=NC(C)=C(C(=O)OCCSc2ccccc2)C(C)/C1=C(\O)OCC1CCCO1 (configuration not stated)
MABP (Rattus norvegicus [1]): 21 mmHg
MABP (Rattus norvegicus [2]): 63 mmHg
